The values that follow come from ChEMBL document CHEMBL1123711, “Substituted 1,2,3,4-tetrahydroaminonaphthols: antihypertensive agents, calcium channel blockers, and adrenergic receptor blockers with catecholamine-depleting effects” (J Med Chem, 1987).

For test [1], the system named is Rattus norvegicus. The test is described as follows: Antihypertensive activity as percent maximum (0-6 hr) decrease in blood pressure at 135 umol/kg po (~40-50 mg/kg) in 5 spontaneously hypertensive rats (SHR). It is filed as functional.
For a further test, the species on record is Oryctolagus cuniculus. Put plainly: Calcium channel blocking activity in vitro in rabbit thoracic aorta preparation (n=4) by using linear regression analysis. It counts as functional. In a few lines:
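Rabbit thoracic aorta strips held under a 4-g preload in PSS at 37 °C, pH 7.35, gassed with 95% O2/5% CO2, equilibrated ≥1 h. Contraction by high-K+ (100 mM) PSS with Na+ reduced equimolarly. At plateau, cumulative test concentrations were added and relaxation was normalized to initial tension. IC50 by regression on the linear part of the concentration–response curve.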

Test [2] has as its system Rattus norvegicus. The test is described as follows: Antihypertensive activity as percent average (over 24 hr) decrease in blood pressure at 135 umol/kg po (~40-50 mg/kg) in 5 spontaneously hypertensive rats (SHR). It counts as functional.
In test [3] the test system is Rattus norvegicus. Put plainly: Antihypertensive activity as percent maximum (over 24 hr decrease in blood pressure at 135 umol/kg, perorally (~40-50 mg/kg) in 5 spontaneously hypertensive rats (SHR). It counts as functional.
The test system of test [4] is Rattus norvegicus. The test is described as follows: Antihypertensive activity as percent maximum (0-6 hr) decrease in blood pressure at 135 umol/kg, perorally (~40-50 mg/kg) in 5 spontaneously hypertensive rats (SHR). It is filed as functional.
The test system of test [5] is Rattus norvegicus. The test is described as follows: Antihypertensive activity as percent maximum (0-6 hr) decrease in blood pressure at 45 umol/kg po (~22 mg/kg) in 4 spontaneously hypertensive rats (SHR). It counts as functional.
Test [6] deals with Rattus norvegicus. Put plainly: Percent Catecholamine-depletion in heart by administering a dose of 2 x 45 umol/kg, perorally to 4 spontaneously hypertensive rats (SHR). It counts as functional. In a few lines: (§1)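 SHR given two oral doses of 45 µmol/kg, 17 h apart. Rats decapitated 4 h after the second dose; hearts and brains quickly removed and frozen. Tissue extracts in glutathione centrifuged at 0 °C, and the protein-free supernatant diluted and assayed in duplicate for catecholamines by radioenzymatic kit.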

The next test is filed under the species Canis familiaris. The test is described as follows: Compound was evaluated for the slow action potential blockade in canine Purkinje fibers in vitro (n = 4).
Test [7] relates to Rattus norvegicus. The test is described as follows: Antihypertensive activity as percent average (0-24 hr) decrease in blood pressure at 45 umol/kg po (~22 mg/kg) in 4 spontaneously hypertensive rats (SHR). It is filed as functional.
In test [8] the test system is Rattus norvegicus. Put plainly: Percent Catecholamine-depletion in brain by administering a dose of 2 x 45 umol/kg, perorally to 4 spontaneously hypertensive rats (SHR). It is filed as functional. In a few lines:
as §1

In test [9] the target is Adrenergic receptor alpha. Put plainly: Compound was evaluated for the alpha-Adrenoceptor pA2 blocking activity in vitro in rabbit thoracic aorta. It is filed as functional, tissue-based, Oryctolagus cuniculus.
For test [10], the system named is Rattus norvegicus. Put plainly: Antihypertensive activity as percent maximum (over 24 h) decrease in blood pressure at 135 umol/kg, perorally (~40-50 mg/kg) in 5 spontaneously hypertensive rats (SHR). It is filed as functional.
Test [11] relates to Rattus norvegicus. Put plainly: Antihypertensive activity as percent maximum (over 24 hr) decrease in blood pressure at 135 umol/kg, perorally (~40-50 mg/kg) in 5 spontaneously hypertensive rats (SHR). It is filed as functional.
Test [12] concerns Rattus norvegicus. The test is described as follows: Antihypertensive activity as percent maximum (over 24 hr) decrease in blood pressure at 135 umol/kg, perorally (~40-50 mg/kg) in 5 spontaneously hypertensive rats (SHR); NA denotes no activity. It is filed as functional, organism-based.
The subject of test [13] is Rattus norvegicus. Put plainly: Antihypertensive activity as percent maximum (0-6 hr) decrease in blood pressure at 135 umol/kg, perorally (~40-50 mg/kg) in 5 spontaneously hypertensive rats (SHR); NA denotes no activity. It is filed as functional, organism-based.
Test [14] has as its system Rattus norvegicus. The test is described as follows: Antihypertensive activity as percent maximum (0-6 hr) decrease in blood pressure at 45 umol/kg poin 5 spontaneously hypertensive rats (SHR). It is filed as functional.
For test [15], the system named is Rattus norvegicus. The test is described as follows: Antihypertensive activity as percent average (over 24 hr) decrease in blood pressure at 135 umol/kg po (~40-50 mg/kg) in 5 spontaneously hypertensive rats (SHR); NA denotes not active. It is filed as functional, organism-based.
Test [16] has as its system Rattus norvegicus. The test is described as follows: Antihypertensive activity as percent maximum (0-6 hr) decrease in blood pressure at 135 umol/kg po (~40-50 mg/kg) in 5 spontaneously hypertensive rats (SHR); NA denotes not active. It counts as functional, organism-based.

Calls of active or inactive are those of the source. The rule behind the calls is not given here.

The IC50 is the concentration that inhibits the measured activity by half. For the molecule `COc1cc2c(cc1OC)C[C@H](NCCC(c1ccccc1)c1ccccc1)CC2.Cl`, the Decrease turned out to be 11% with Rattus norvegicus [1] and 12% in the test on Rattus norvegicus [2]. In addition, the IC50 in the test listed under Oryctolagus cuniculus worked out at 200 nM.

Take `COc1ccc(OC)c2c1C[C@H](NCCCc1ccccc1)[C@@H](O)C2.Cl`: the Decrease in the test on Rattus norvegicus [3] and in the test on Rattus norvegicus [4] was 14% throughout. Moreover, the IC50 in the test filed under Oryctolagus cuniculus was 5500 nM.

In the test with Rattus norvegicus [5], `COc1ccc(CCN(C)CCCC(C#N)(c2ccc(OC)c(OC)c2)C(C)C)cc1OC` (centres undefined) registered a Max of 16%. In the test with Rattus norvegicus [6], the Depletion came out at 75%. Moreover, the Decrease in the test on Rattus norvegicus [1] is on record as 40%; in the test with Rattus norvegicus [2], 32%. Further, the IC50 in the test listed under Canis familiaris is 110 nM; in the test listed under Oryctolagus cuniculus, 300 nM. This molecule displayed an Average with Rattus norvegicus [7] of 21%.

One may read the pA2 as a measure of antagonist potency on a negative log scale. Higher therefore signals higher antagonist potency. Regarding `COc1cc2c(cc1OC)C[C@H](O)[C@@H](NCCC(c1ccccc1)c1ccccc1)C2.Cl`, the Max in the test with Rattus norvegicus [5] was found to be 21%. The results for the Depletion in the test with Rattus norvegicus [8] and with Rattus norvegicus [6] were 0% and 97%, respectively. The Decrease with Rattus norvegicus [1] amounted to 32%; in the test with Rattus norvegicus [2], 34%. In addition, the figures for the IC50 in the test listed under Canis familiaris and in the test listed under Oryctolagus cuniculus were 270 nM and 400 nM, respectively. Also, in [9], the pA2 amounted to 6. Besides, in the test on Rattus norvegicus [7], the Average is 25%.

In the case of `COc1ccc(OC)c2c1C[C@H](NCCCCC(c1ccccc1)c1ccccc1)[C@@H](O)C2.Cl`, the Decrease in the test with Rattus norvegicus [10] and with Rattus norvegicus [4] was 10% in each case. The 50% inhibitory concentration (IC50) in the test listed under Oryctolagus cuniculus was found to be 2000 nM.

Turning to `Cl.O[C@H]1Cc2ccccc2C[C@@H]1NCCC(c1ccccc1)c1ccccc1`, the Decrease turned out to be 11% in the test on Rattus norvegicus [4] and 8% in the test with Rattus norvegicus [11]. In the test filed under Oryctolagus cuniculus, the IC50 was determined as 400 nM.

`COc1cc2c(cc1OC)C[C@H](OC(C)=O)[C@@H](NCCC(c1ccccc1)c1ccccc1)C2.Cl`: the Decrease in the test with Rattus norvegicus [4] and with Rattus norvegicus [11] was 34% each time. For the same molecule, in the test filed under Oryctolagus cuniculus, the IC50 came out at 2800 nM.

As for `COc1ccc(OC)c2c1C[C@H](NCC(c1ccccc1)c1ccccc1)[C@@H](O)C2.Cl`, the Decrease in the test on Rattus norvegicus [4] is 10%; in the test on Rattus norvegicus [11], 16%. Moreover, in the test listed under Oryctolagus cuniculus, the IC50 came to 13300 nM.

Turning to `COc1ccc(OC)c2c1C[C@H](NCCc1ccccc1)[C@@H](O)C2`, the Decrease result in the test on Rattus norvegicus [12] and in the test on Rattus norvegicus [13] was “inactive” throughout. Besides, in the test filed under Oryctolagus cuniculus, the IC50 came out at 21000 nM.

`COc1cc2c(cc1OC)C[C@H](O)[C@@H](NCCC(c1ccccc1)C(C)C)C2.Cl` (some centres undefined): the Decrease in the test on Rattus norvegicus [10] came out at 10%; in the test with Rattus norvegicus [4], 8%. The IC50 in the test filed under Oryctolagus cuniculus worked out at 2500 nM.

Consider `COc1cc2c(cc1OC)C[C@H](N(C)CCC(c1ccccc1)c1ccccc1)[C@@H](O)C2`, for which the results for the Decrease in the test with Rattus norvegicus [4] and in the test with Rattus norvegicus [11] were 11% and 19%, respectively. In the test listed under Oryctolagus cuniculus, the IC50 was 400 nM.

With `COc1ccc(OC)c2c1C[C@H](NCCCC(c1ccccc1)c1ccccc1)[C@@H](O)C2.Cl`, the Decrease in the test on Rattus norvegicus [4] came out at 6%; in the test on Rattus norvegicus [11], 10%. The IC50 in the test filed under Oryctolagus cuniculus was found to be 800 nM.

Consider `COc1ccc(OC)c2c1C[C@H](NCCCCc1ccccc1)[C@@H](O)C2.Cl`, for which the results for the Decrease in the test on Rattus norvegicus [4] and in the test with Rattus norvegicus [11] were 26% and 23%, respectively. Moreover, the IC50 in the test filed under Oryctolagus cuniculus is 3600 nM.

Take `COc1cc2c(cc1OC)C[C@H](O)[C@@H](NCCC1c3ccccc3-c3ccccc31)C2.Cl`: the Decrease worked out at 32% in the test on Rattus norvegicus [4] and 34% with Rattus norvegicus [11]. For the same molecule, in the test listed under Oryctolagus cuniculus, the half-inhibitory concentration (IC50) worked out at 1400 nM.

On to `COc1ccc(OC)c2c1C[C@H](NCCCc1nc3ccccc3s1)[C@@H](O)C2.Cl`, for which the Decrease with Rattus norvegicus [4] and with Rattus norvegicus [11] was 16% each time. Further, the IC50 in the test listed under Oryctolagus cuniculus was 13500 nM.

For the molecule `COc1cc2c(cc1OC)C[C@H](O)[C@@H](NC(=O)CC(c1ccccc1)c1ccccc1)C2`, the Decrease was 6% in the test with Rattus norvegicus [4] and 16% with Rattus norvegicus [11]. The IC50 in the test listed under Oryctolagus cuniculus was 9400 nM.

On to `COc1cc2c(cc1OC)C[C@H](NCCC(c1ccccc1)c1ccccc1)[C@H](O)C2.Cl`, for which the Decrease in the test with Rattus norvegicus [1] is recorded as 14%; in the test on Rattus norvegicus [2] it was 19%. The IC50 in the test listed under Oryctolagus cuniculus came out at 200 nM.

For `Cl.Oc1cc2c(cc1O)C[C@H](O)[C@@H](NCCC(c1ccccc1)c1ccccc1)C2`, the Decrease in the test with Rattus norvegicus [14] came to 29%; in the test with Rattus norvegicus [2], 30%. Further, in the test filed under Oryctolagus cuniculus, the IC50 is 19600 nM.

Turning to `COc1cc2c(cc1OC)C[C@H](OC)[C@@H](NCCC(c1ccccc1)c1ccccc1)C2`, the Decrease result in the test with Rattus norvegicus [15] and with Rattus norvegicus [16] was “inactive” each time. In addition, in the test listed under Oryctolagus cuniculus, the IC50 was 1800 nM.

As to `Cl.O[C@H]1Cc2cc3c(cc2C[C@@H]1NCCC(c1ccccc1)c1ccccc1)OCO3`, the Decrease in the test on Rattus norvegicus [4] and with Rattus norvegicus [11] was 25% each time. For the same molecule, in the test listed under Oryctolagus cuniculus, the IC50 came out at 300 nM.

For `COc1ccc(OC)c2c1C[C@H](NCCCc1c[nH]c3ccccc13)[C@@H](O)C2.Cl`, the figures for the Decrease in the test with Rattus norvegicus [4] and in the test on Rattus norvegicus [11] were 23% and 24%, respectively. Further, the IC50 in the test filed under Oryctolagus cuniculus is 23000 nM.

In the case of `COc1ccc(OC)c2c1C[C@H](NCCC(c1ccccc1)c1ccccc1)[C@@H](O)C2.Cl`, the Decrease with Rattus norvegicus [4] turned out to be 15%; in the test on Rattus norvegicus [11], 19%. In addition, the IC50 in the test filed under Oryctolagus cuniculus turned out to be 1500 nM.

For the molecule `Cc1cc2c(cc1C)C[C@H](O)[C@@H](NCCC(c1ccccc1)c1ccccc1)C2.Cl`, the Decrease is listed as 17% in the test with Rattus norvegicus [4] and 32% with Rattus norvegicus [11]. Moreover, the IC50 in the test listed under Oryctolagus cuniculus was found to be 1000 nM.

`COc1cc2c(cc1OC)C[C@H](O)[C@@H](NCCC(c1ccccc1)c1ccccc1OC)C2.Cl` (some centres undefined): the Decrease was 21% in the test on Rattus norvegicus [4] and 28% in the test with Rattus norvegicus [11]. Further, in the test listed under Oryctolagus cuniculus, the IC50 came out at 600 nM.

For `COc1ccc(OC)c2c1C[C@H](NCCC(C1CCCCC1)C1CCCCC1)[C@@H](O)C2.Cl`, the Decrease in the test on Rattus norvegicus [4] was found to be 27%; in the test on Rattus norvegicus [11] it was 23%.
